“And” between values parts separate entries of the source, which are not always exact repeats. Equal values may be shown once.
Legend:
3D7 parasite line = conditions: ref Whittell et al., 2011; cited from earlier work
[1] = system: G. duodenalis trophozoite stage; experiment: In vitro antigiardial assay; type: cell-based; conditions: Giardia duodenalis, 48 h, G. duodenalis trophozoites
Outline: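 Log-phase trophozoites grown in modified TYI-S-33 at 37 °C, harvested by chilling on ice, counted. DMSO stocks diluted two-fold serially; 2 × 10^5 trophozoites/well; metronidazole positive control. Incubated 48 h at 37 °C, anaerobic. BacTiter-Glo added, 20 min at 37 °C, luminescence read. Survival = medium-blank-corrected signal vs untreated; triplicates. SI = Caco-2 CC50 / IC50.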

Cytotoxicity = type: cell-based; conditions: human, Caco-2 cells
Outline: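 Caco-2 cells grown 24 h in EMEM + 10% FBS, 37 °C, 5% CO2. Test compound (10 ng/ml–100 μg/ml, in EMEM with 0.5% DMSO) applied for 24 h. MTT (5 mg/ml stock) added for 4 h, formazan dissolved in 4 mM HCl/0.1% Nonidet P-40 in isopropanol. A590 read, 620 nm reference. Viability relative to untreated wells; CC50 from curve fit.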

IC50 [1]	Compound	IC50 (3D7 parasite line) [nM]	CC50 at 24 h (Cytotoxicity)
	Cn1cc2c3ccccc3nc-2c2ccccc21 [isocryptolepine, Isocryptolepine]	665	
2.01 µg/mL and 11.7 µM	Cc1ncc([N+](=O)[O-])n1CCO [Metronidazole, metronidazole]		> 100 µg/mL and > 100 µM

— paper PMC11377146 (International Journal for Parasitology: Drugs and Drug …, 2024)
